# Experimental data from different studies.
# Each line is one published result; the experiments were not run side by side.
# Target: Mitogen-activated protein kinase kinase kinase kinase 2 (MAP4K2, Homo sapiens, UniProt Q12851)
# One construct used (Q12851 1-820): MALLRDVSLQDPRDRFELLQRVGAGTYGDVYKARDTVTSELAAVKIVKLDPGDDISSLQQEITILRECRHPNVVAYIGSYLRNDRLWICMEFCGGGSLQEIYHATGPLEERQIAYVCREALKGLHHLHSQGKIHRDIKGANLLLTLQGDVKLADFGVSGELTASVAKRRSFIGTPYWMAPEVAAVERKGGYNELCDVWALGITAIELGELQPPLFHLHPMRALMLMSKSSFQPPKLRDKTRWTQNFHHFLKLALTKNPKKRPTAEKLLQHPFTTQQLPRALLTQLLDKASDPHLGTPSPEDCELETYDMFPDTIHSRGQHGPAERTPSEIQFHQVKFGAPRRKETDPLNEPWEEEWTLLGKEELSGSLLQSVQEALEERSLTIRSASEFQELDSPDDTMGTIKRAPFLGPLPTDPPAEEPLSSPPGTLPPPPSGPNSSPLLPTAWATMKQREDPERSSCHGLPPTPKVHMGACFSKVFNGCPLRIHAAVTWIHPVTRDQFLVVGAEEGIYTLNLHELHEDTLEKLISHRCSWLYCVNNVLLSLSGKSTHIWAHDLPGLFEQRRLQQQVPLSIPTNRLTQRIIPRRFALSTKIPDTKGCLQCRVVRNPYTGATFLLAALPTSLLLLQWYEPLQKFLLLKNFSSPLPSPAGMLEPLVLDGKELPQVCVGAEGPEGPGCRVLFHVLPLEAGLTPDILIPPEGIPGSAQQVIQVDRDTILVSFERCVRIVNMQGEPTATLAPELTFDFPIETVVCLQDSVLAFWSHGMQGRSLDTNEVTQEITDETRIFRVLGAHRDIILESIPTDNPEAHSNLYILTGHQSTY
Compound,assay,conditions,quantity,value
O=C1NC(=O)c2cc(Nc3ccc(F)cc3)c(Nc3ccc(F)cc3)cc21,cell-free assay,0.5 µM,remaining signal,98.2%
COc1cc(Nc2cnc(C#N)c(O[C@H](C)CN(C)C)n2)ncc1-c1cnn(C)c1,"enzyme activity, inhibitor, radiometric",10 µM,remaining activity,56%
CCN(CC)CCNC(=O)c1c(C)[nH]c(/C=C2\C(=O)Nc3ccc(F)cc32)c1C,"enzyme activity, inhibitor",0.3 µM,inhibition,45%
CN1CCN(C(=O)c2ccc3cc(CCNc4ccnc5ccc(C#N)cc45)ccc3c2)CC1,"binding, competition with immobilised ligand",2 µM,inhibition,> 35%
CNC(=O)c1cc(Oc2ccc(NC(=O)Nc3ccc(Cl)c(C(F)(F)F)c3)cc2)ccn1,"enzyme activity, inhibitor",0.3 µM,inhibition,5%
Cc1ccc(C(=O)Nc2ccc(CN3CCN(C)CC3)c(C(F)(F)F)c2)cc1C#Cc1cnc2cccnn12,"enzyme activity, inhibitor",23.5 nM,remaining activity,4.9%
O=C(Nc1cnn(-c2csc(C(=O)NC3COC3)c2)c1)Nc1c(F)cccc1Cl,"enzyme activity, inhibitor",5 µM,remaining activity,95.3%
CCCOc1ccc(OC)c(F)c1C(=O)c1ccc(C(=O)N[C@@H]2CNC[C@H]2NC(=O)c2ccc3[nH]ncc3c2)cc1,"enzyme activity, inhibitor",10 µM,remaining activity,61%
Cc1c(NC(=O)c2cc(C(N)=O)nc3cc(F)ccc23)c(C(F)(F)F)nn1Cc1ccc(C#N)cc1,"cell-free assay, competition with immobilised ligand",1 µM,remaining binding,88%
FC(F)(F)Oc1cccc(-c2cnc3ccc(-c4ccncc4)nn23)c1,"enzyme activity, inhibitor, radiometric",5 µM,activity vs control,33%
CN1CC(Oc2cnc(C#N)cc2-c2ccn3nc(NC(=O)C4CC4)cc3c2)C1,"enzyme activity, inhibitor",1 µM,inhibition,2%
COc1cc2ncnc(Nc3ccc(Oc4ccccc4)c(C)c3C)c2cc1OC,"enzyme activity, inhibitor",1 µM,inhibition,0%
CC/C(=N\NC(=O)NCc1cccc(O)c1)c1ccc(O)c(C)c1O,"enzyme activity, inhibitor",0.1 µM,inhibition,1.4%
FC(F)c1nc2ccccc2n1-c1nc(N2CCOCC2)nc(N2CCOCC2)n1,"enzyme activity, inhibitor",10 µM,remaining activity,104%
CC(=O)N1CCC(c2ccc(C(=O)NC(=N)N)cc2C(F)(F)F)CC1,"cell-free assay, competition with immobilised ligand",1 µM,remaining binding,100%
Cc1ccc(Nc2nccc(N(C)c3ccc4c(C)n(C)nc4c3)n2)cc1S(N)(=O)=O,"enzyme activity, inhibitor",10 µM,inhibition,83%
O=c1nc(-c2ccccn2)sc2ccccc12,"binding, competition with immobilised ligand",1 µM,remaining binding,100%
CC(C)(C)c1nc2c(s1)c1nc(N)ncc1c1ccc(NS(=O)(=O)c3c(F)cccc3F)c(F)c12,"enzyme activity, inhibitor, radiometric",1 µM,remaining activity,114%
Cc1nc(N2CC[C@@H](O)C2)ncc1-c1cc(C(F)(F)F)cc2[nH]ncc12,"binding, competition with immobilised ligand",1 µM,remaining binding,76%
Oc1cccc(-c2nc(N3CCOCC3)c3oc4ncccc4c3n2)c1,"enzyme activity, inhibitor",10 µM,remaining activity,91%
Cc1cc(NC(=O)c2cccc(S(F)(F)(F)(F)F)c2)cc(-n2ccn3nc(-c4cccnc4)cc23)c1,"cell-free assay, competition with immobilised ligand",1 µM,remaining binding,100%
N#CCCc1ccc2c(c1)-c1[nH]c3ccc([N+](=O)[O-])cc3c1CC(=O)N2,cell-free assay,0.5 µM,remaining signal,14%
c1ccc(N2CCN(Cc3nc4ccccc4[nH]3)CC2)nc1,"binding, competition with immobilised ligand",1 µM,remaining binding,100%
COc1cc(Cl)c(C(=O)N[C@@H](CN[C@H]2CC[C@@H](N)CC2)Cc2ccc(C#N)cc2)cc1-c1ccc(CN[C@H](C)c2ccc(C)cc2)o1,"enzyme activity, inhibitor",1 µM,remaining activity,94%
CC(C)(O)c1cncc(-c2nc3ccc(F)cc3n2C2CC2)c1,"cell-free assay, competition with immobilised ligand",1 µM,remaining binding,98%
Cc1ccc(NC(=O)c2ccc(C)c(C(F)(F)F)c2)cc1C#Cc1nn(C2CCC(O)CC2)c2ncnc(N)c12 (centres unmarked),cell-free assay,10 µM,remaining signal,49%
